High-throughput results deposited in PubChem by several laboratories.
Rpn11 inh: Rpn11 (PSMD14) deubiquitinase inhibitors, primary screen, biochemical, fluorescence polarization, uHTS; human 26S proteasome, Ub4-pepOG fluorescence polarization; 20S core pre-blocked with epoxomicin; 26S proteasome non-ATPase regulatory subunit 14 (Homo sapiens), O00487; inhibition, % at 20 µM; 360,000 compounds, 0.59% hits; AID 588493, 2011;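 active = inhibition at 20 µM, scaled to each plate's controls, above about 33%, limit read from the data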
Target sequence (O00487 whole entry, looked up): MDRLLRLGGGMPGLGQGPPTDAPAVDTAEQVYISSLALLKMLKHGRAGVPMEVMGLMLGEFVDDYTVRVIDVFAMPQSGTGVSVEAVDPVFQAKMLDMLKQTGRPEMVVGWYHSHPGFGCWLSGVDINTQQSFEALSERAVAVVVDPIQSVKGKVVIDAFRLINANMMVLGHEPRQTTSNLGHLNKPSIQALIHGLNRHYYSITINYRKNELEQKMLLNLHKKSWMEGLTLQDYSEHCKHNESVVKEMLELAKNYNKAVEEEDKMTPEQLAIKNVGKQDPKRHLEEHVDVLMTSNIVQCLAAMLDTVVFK
HNF4A DNA FP: change in binding of human HNF4A to DNA, primary screen, biochemical, fluorescence polarization, FITC-DNA; Hepatocyte nuclear factor 4-alpha (Homo sapiens), P41235; 1 h; activity change, % at 10 µM; 360,000 compounds, 0.3% hits; in the data active = activity change above about 30%, passing the limit was not always enough
CSN inh: inhibitors of CSN-mediated cullin deneddylation, primary screen, biochemical, fluorescence polarization, uHTS; COP9 signalosome complex subunit 5 (Homo sapiens), Q92905; Purified CSN, SCF-Nedd8-OG deneddylation; inhibition, % at 12.5 µM; 360,000 compounds, 0.38% hits;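 active = pattern-corrected inhibition above about 35%, with an unprinted fluorescence ratio check between 0.5 and 1.5, limit read from the data, passing the limit was not always enough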;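 note: 0% = enzyme with substrate and 100% = substrate without enzyme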
Target sequence (Q92905 whole entry, looked up, one chain of several): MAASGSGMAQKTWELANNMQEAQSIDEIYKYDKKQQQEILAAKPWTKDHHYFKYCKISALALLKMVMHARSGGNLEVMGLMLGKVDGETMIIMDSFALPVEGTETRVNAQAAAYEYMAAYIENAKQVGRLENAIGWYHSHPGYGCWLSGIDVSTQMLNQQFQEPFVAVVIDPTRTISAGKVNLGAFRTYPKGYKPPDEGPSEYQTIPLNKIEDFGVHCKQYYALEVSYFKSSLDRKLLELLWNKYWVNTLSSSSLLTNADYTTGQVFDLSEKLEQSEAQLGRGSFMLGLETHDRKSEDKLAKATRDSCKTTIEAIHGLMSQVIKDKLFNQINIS
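Detection – fluorescence polarization · System – HEK293T-derived human Csn5 enzyme · Controls – substrate-only high control, full reaction low control · Timing – 90 min, room temperature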
TPT1 inhibitor: Candida albicans TPT1 enzyme inhibitors, primary screen, biochemical, fluorescence polarization. tRNA 2'-phosphotransferase TPT1 (Candida albicans SC5314). recombinant caTPT1, FP RNA substrate dephosphorylation. inhibition, % at 5 µM. 300,000 compounds, 0.81% hits. AID 1962, 2009;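 active = inhibition above the mean of all tested compounds plus 3 SD, set per screening campaign, cut at about 24% in these data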;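 note: plate controls were DMSO alone for no effect and ferristatin control at 100 nM for full effect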
Starred values were filed as active, the others as inactive; nt = no result shown; + = active, no number. The list is not random: actives were taken first. Their share in the collection is about 1.5%.

SMILES	Rpn11 inh	HNF4A DNA FP	CSN inh	TPT1 inhibitor
COc1ccc(NC(=O)CN(C)S(=O)(=O)c2ccccc2)cc1	3.1	-2.5	0.5	-1.1
CS(=O)(=O)Nc1cccc(C2=NN(S(C)(=O)=O)C(c3ccccc3)C2)c1 (centres undefined)	-6.1	23.6	7.5	-4.0
COc1cc(/C=C(/C#N)c2nc3ccccc3[nH]2)ccc1OCC(=O)Nc1ccccc1C	-5.7	-9.3	8.7	-8.4
Cc1ccc(S(=O)(=O)NCCC(=O)Oc2ccc3ccc(=O)oc3c2)cc1	0.0	5.5	41.3*	3.2
Cc1cn2c(N)c(/C=C3\C=Nc4ccccc43)c(=O)nc2s1	22.4	5.5	3.0	-2.2
O=C(Nc1ncccn1)c1ccc([N+](=O)[O-])o1	nt	77.7*	63.6*	6.2
O=C(COC(=O)/C=C/c1cc(Br)ccc1F)NC1CC1	2.7	1.2	0.7	nt
O=C(N=C1SC2CS(=O)(=O)CC2N1Cc1ccccc1Cl)C1CC1 (centres undefined)	-4.5	2.7	-2.3	-4.4
C=CCNc1nc(NCc2ccc(N(C)C)cc2)c2sc(-c3ccccc3)cc2n1	-5.8	0.4	48.8*	nt
O=C(O)c1cccc(-n2cccc2/C=C2/NC(=O)N(c3cccc(Cl)c3)C2=O)c1	-0.9	-26.8	35.1*	7.8
O=C(NCc1ccco1)c1cccc2c1C(=O)c1ccc(N3CCC(N4CCCCC4)CC3)cc1S2(=O)=O	nt	53.3	38.7*	nt
COc1ccc(NC(=O)N/C=C/c2ccco2)cc1	9.3	3.1	4.9	3.6
O=c1c2c(nc3cc(-c4ccc(Cl)cc4)[nH]n13)CCS2	11.7	-4.4	41.5*	-0.1
Nc1c(C(=O)NCc2ccco2)c2nc3ccccc3nc2n1CCc1ccc(F)cc1	43.3*	12.5	43.1*	19.6
Cc1ccc(NC(=S)Nc2cccc3cnccc23)cc1C	4.8	6.3	36.9*	2.2
COc1ccccc1/C=C1\SC(=S)N(C(C(=O)O)c2ccccc2)C1=O (centres undefined)	-4.9	-7.5	1.4	4.5
CCN(CC)CCCNc1oc(-c2ccccc2[N+](=O)[O-])nc1C#N	7.9	2.7	-1.0	-1.2
CCOC(=O)Cc1csc(SCC(=O)Nc2sc3c(c2C(N)=O)CCC3)n1	9.2	-14.6	36.8*	18.0
OCc1ccccc1-c1cnc2cccnn12	2.0	2.6	-2.6	nt
CCc1ccccc1NC(=O)CN1CCN(CC(=O)Nc2ccc3c(c2)OC2(CCCCC2)O3)CC1	6.4	-0.5	45.9*	nt
NC(=O)CC(NC(=O)Cc1cccc2ccccc12)c1ccc(NC2CCCC2)c([N+](=O)[O-])c1 (centres undefined)	9.5	7.2	-2.1	nt
Cc1ccc2nc(C)cc(NCCO)c2c1	2.1	0.0	77.2*	-1.1
O=C(NCCN1CCOCC1)/C(=C/c1ccc(Cl)cc1)NC(=O)c1ccccc1	-1.3	4.0	1.1	-1.2
COc1ccccc1/C=N/NC(=O)CC(=O)Nc1ccc(Cl)c(Cl)c1	11.3	44.4*	-3.1	-2.5
O=C(Cn1c(CO)nc2ccccc21)NCc1ccc2c(c1)OCO2	5.0	4.1	4.8	-4.5
SMILES	Rpn11 inh	HNF4A DNA FP	CSN inh	TPT1 inhibitor
CN(C)c1ccc(N/C=C/C(=O)c2ccccc2)cc1	nt	38.4*	11.2	16.3
CC(C(=O)N(C)Cc1cccc(F)c1)N1CCN(S(=O)(=O)c2ccc3c(c2)OCCCO3)CC1 (centres undefined)	-2.9	-2.2	19.4	nt
COC(=O)C1N[C@@H]([C@@H](NC(=O)COc2ccccc2)C(=O)NC2CC2)SC1(C)C (some centres undefined)	-7.4	2.8	-1.8	-3.0
O=C(Nc1ccccc1)c1cn2ccccc2n1	-6.6	-0.1	-5.0	0.5
CSCc1ccc(C(=O)NCC(c2cccs2)N2CCOCC2)cc1 (centres undefined)	-4.6	-2.4	3.4	1.0
O=C1CCCCC1Sc1nnc(Nc2ccccc2)s1 (centres undefined)	2.1	4.3	45.2*	-1.3
CC(Cc1ccccc1)NC(=O)CCNNC(=O)c1ccncc1 (centres undefined)	-0.5	-0.7	2.3	nt
CC(=O)Nc1ccc(OCC(O)Cn2cnc3ccccc32)cc1 (centres undefined)	3.3	2.3	-3.1	-2.2
CN(C)C(=O)c1ccc(Oc2ccc(C(=O)N(C)C)cc2)cc1	-5.0	36.9*	3.4	-4.3
CC[C@H](C)/C=C(C)/C=C/c1cc2c(cn1)C(=O)[C@@](C)(OC(C)=O)C(O)=C2Cl	-16.6	-9.4	4.8	nt
O=C(OCC(=O)N1CCCCCC1)c1cccc(Cl)c1	1.7	0.3	-3.8	nt
COC(=O)c1c(NC(=O)c2ccco2)sc2c1CCC2	10.3	64.5*	-2.9	4.2
COc1ccc(CC(=O)Nc2ccc(-c3noc(-c4cc(OC)c(OC)c(OC)c4)n3)cc2)cc1	1.1	2.2	-6.6	-1.3
C=CCN1C(=O)/C(=C2/Sc3ccccc3N2CC)SC1=S	nt	-0.5	2.3	5.3
CC1CC(C)C(=O)C(C(CC2CC(=O)NC(=O)C2)OC(=O)CC(=O)c2ccccc2)C1 (centres undefined)	3.6	-3.6	-2.5	nt
O=S(=O)(c1cccc2nsnc12)N1CCCCC1	-3.5	-5.6	-0.5	-2.1
Cc1nc2nc(SCC(=O)NCCCN3CCCCCC3)nn2c(C)c1Cc1ccccc1	-4.2	68.3*	88.0*	-2.2
Cc1ccc(C)c2nc3sc(C(=O)N4CCCc5ccccc54)c(N)c3cc12	-29.0	55.8*	5.0	21.6
Cc1c(NC(=O)NC(=O)c2ccc(F)cc2)c(=O)n(-c2ccccc2)n1C	-2.1	-1.7	-3.2	0.3
NC1=NC[C@H](Cc2ccccc2)N1CCc1cccc(F)c1	9.1	9.9	63.4*	-1.9
CCCC(=O)N1CCCC(c2cc(C(=O)NCc3ccc(F)cc3)no2)C1 (centres undefined)	1.7	-2.1	2.4	nt
O=C(NC(=S)Nc1ccccn1)c1cncc(Br)c1	-8.2	66.2*	3.4	3.4
Cc1ccc(C(=O)O)cc1-c1ccc(/C=C2\SC(=O)N(CC(=O)Nc3ccccc3)C2=O)o1	19.8	6.3	19.1	11.7
Cn1nc(-c2ccc(C(=O)Nc3ccc(F)cc3)cc2)c2ccccc2c1=O	25.3	1.0	44.4*	-1.3
COc1ccc2sc(/C=C/c3ccccc3O)[n+](C)c2c1	nt	51.5*	126.7	nt
Cc1[nH]c2ccc(C(=O)N3CCN(c4ccccn4)CC3)cc2c1C	17.5	103.1*	-4.5	-1.8
O=C(CCN1C(=O)/C(=C/c2cccs2)SC1=S)Nc1ccc(O)cc1	40.1	18.7	18.7	7.6
COC(=O)C[C@@H]1CC[C@@H](NS(=O)(=O)c2ccc(OC)cc2)[C@@H](CO)O1	nt	-1.6	-1.8	nt
COc1cc(-c2onc3ccc(Br)cc23)cc(OC)c1OC	1.2	43.0*	-6.3	1.9
